Results gathered from unrelated publications.
ALK L1196M: ALK tyrosine kinase receptor (ALK, Homo sapiens, UniProt Q9UM73, L1196M)
ALK: ALK tyrosine kinase receptor (ALK, Homo sapiens, UniProt Q9UM73)
ALK C1156Y: ALK tyrosine kinase receptor (ALK, Homo sapiens, UniProt Q9UM73, C1156Y)

Structure (SMILES)	target	assay	setting	remaining binding [%]
Cc1cnc(Nc2ccc(C(=O)N3CCC(N4CCCC4)CC3)cc2)nc1-c1cc2ccccc2s1	ALK L1196M	binding, competition with immobilised ligand	1 µM	82
O=C(Nc1c[nH]nc1C(=O)NC1CCNCC1)c1cc(F)cc(F)c1	ALK	binding, competition with immobilised ligand	1 µM	91
COc1cnc(Nc2cccc(S(N)(=O)=O)c2)nc1N1CCN(c2ccccc2)C(=O)C1	ALK L1196M	binding, competition with immobilised ligand	1 µM	81
COc1ccnn2ncc(-c3ccnc(N(C)C)n3)c12	ALK	binding	1 µM	96
Nc1ncc2c(n1)-c1c([nH]c3ccc(C#CC4CC4)cc13)CCCC2	ALK	binding, competition with immobilised ligand	1 µM	95
O=C(c1ccc(Nc2nccc(-c3cc4ccccc4s3)n2)cc1)N1CCC(N2CCCC2)CC1	ALK	binding, competition with immobilised ligand	1 µM	84
C=CC(=O)N1CCC(C(=O)NCC(=O)N2CCN(c3nc(-c4cnc(N)nc4C(F)F)nc(N4CCOCC4)n3)CC2)CC1	ALK	binding, competition with immobilised ligand	1 µM	71
CN(C)c1nccc(-c2cnn3ncccc23)n1	ALK	binding	1 µM	100
O=C(c1ccc(Nc2ncc(Cl)c(-c3cc4ccccc4s3)n2)cc1)N1CCC(N2CCCC2)CC1	ALK C1156Y	binding, competition with immobilised ligand	1 µM	59
C[C@@H]1CN(c2ccc3ncc(-c4ccc5[nH]nc(C6CC6)c5c4)n3n2)C[C@H](C)O1	ALK	binding, competition with immobilised ligand	0.5 µM	80
C[C@@H]1CN(c2cc(-c3nn(C)c4ccc(OC5(C)CC5)cc34)ncn2)C[C@H](C)O1	ALK C1156Y	cell-free assay, competition with immobilised ligand	1 µM	82
C[C@H]1CCN(c2nccc(-c3cnn4ncccc34)n2)C1	ALK C1156Y	binding	1 µM	99
O=C(NCCCN1CCOCC1)c1ccc(Nc2nccc(-c3cc4ccccc4s3)n2)cc1	ALK	binding, competition with immobilised ligand	1 µM	100
CO[C@@H](C)c1c(Nc2ccc([C@H](N(C)C(=O)C3CCS(=O)(=O)CC3)C(F)(F)F)cc2)cnc2cc(Cl)nn12	ALK C1156Y	cell-free assay, competition with immobilised ligand	1 µM	89
O=C(c1ccc(Nc2ncc(Cl)c(-c3ccc(Cl)s3)n2)cc1)N1CCC(N2CCCC2)CC1	ALK L1196M	binding, competition with immobilised ligand	1 µM	67
CN(C)c1ncc(F)c(-c2cnn3ncccc23)n1	ALK C1156Y	binding	1 µM	80
C[C@@H](c1ccc(-n2cnc3c(N)ncnc32)cc1)N1CCc2nn(C)c(Cc3ccccc3)c2C1=O	ALK L1196M	binding, competition with immobilised ligand	0.1 µM	60
O=S(=O)(NC1CCC(c2cc(F)ccc2F)(S(=O)(=O)c2ccc(Cl)cc2)CC1)C(F)(F)F (stereo not shown)	ALK L1196M	cell-free assay, competition with immobilised ligand	1 µM	94
CC1CCCN1c1nccc(-c2cnn3ncccc23)n1 (stereo not shown)	ALK L1196M	binding	1 µM	85

Structure (SMILES)	target	assay	setting	remaining binding [%]
CNC(=O)[C@@H]1CC[C@@H](n2c(-c3ccc4cnccc4c3)nc3ccc(C(=O)NCc4cccc(C(N)=O)c4)cc32)C1	ALK C1156Y	binding, competition with immobilised ligand	1 µM	100
COc1ccc2c(c1)O[C@H](c1ccc(OC)c(OC)c1)C[C@@H]2NC(=O)C1(c2ccc3c(c2)OC(F)(F)O3)CC1	ALK	cell-free assay, competition with immobilised ligand	1 µM	100
N#Cc1ccccc1CSc1nnc2c(n1)[nH]c1ccccc12	ALK	binding, competition with immobilised ligand	10 µM	72
COc1cnc(Nc2cccc(S(N)(=O)=O)c2)nc1N1CCN(c2ccccc2)CC1	ALK C1156Y	binding, competition with immobilised ligand	1 µM	100
CCOC(=O)c1cc2cc(-c3cc(C(=O)NCc4ccc(C(=O)O)cc4)nn3C)ccc2[nH]1	ALK L1196M	cell-free assay, competition with immobilised ligand	0.1 µM	98
N[C@@H]1CCN(c2nccc(-c3cnn4ncccc34)n2)C1	ALK L1196M	binding	1 µM	100
O=C(NC[C@@H]1[C@H]2CN(C(=O)OCc3cc(C(F)(F)F)cc(C(F)(F)F)c3)C[C@@H]12)c1ccc2[nH]nnc2c1	ALK	cell-free assay, competition with immobilised ligand	1 µM	79
FC(F)(F)Oc1cccc(-c2cnc3ccc(-c4ccncc4)nn23)c1	ALK	cell-free assay, competition with immobilised ligand	5 µM	100
O=C(NCCCN1CCOCC1)c1ccc(Nc2ncc(Cl)c(-c3ccc(Cl)s3)n2)cc1	ALK	binding, competition with immobilised ligand	1 µM	67
Cc1cnn2ncc(-c3ccnc(N(C)C)n3)c2c1	ALK C1156Y	binding	1 µM	100
CN1CCN(c2ccc(Nc3nccc(-c4ccccc4)n3)cc2C(F)(F)F)CC1	ALK L1196M	binding	10 µM	100
c1cncc(-c2cccc(Nc3nccc(NC4CCCCC4)n3)c2)c1	ALK L1196M	binding, competition with immobilised ligand	10 µM	57
C[C@H](c1ccc(F)cc1)N(Cc1cccc(C(=O)O)c1)C(=O)c1cnc2ccccc2c1	ALK	cell-free assay, competition with immobilised ligand	1 µM	94
COc1ncc2cc3ccccc3nc2c1C#N	ALK C1156Y	cell-free assay, competition with immobilised ligand	5 µM	96
O=C(NCc1ncc(C(F)(F)F)cc1Cl)c1ccc2c(c1)C1(CCS(=O)(=O)CC1)[C@H](C1CC1)N2S(=O)(=O)c1ccc(F)cc1	ALK C1156Y	cell-free assay, competition with immobilised ligand	1 µM	82
CN1CCN(c2ccc(Nc3nccc(-c4cccc([N+](=O)[O-])c4)n3)cc2C(F)(F)F)CC1	ALK C1156Y	binding	10 µM	42
CN(C)c1nccc(-c2cnc3ncccn23)n1	ALK C1156Y	binding	1 µM	82
O=C(NCC1CCOCC1)c1n[nH]cc1NC(=O)c1c(F)cccc1F	ALK C1156Y	binding, competition with immobilised ligand	1 µM	99
